Experimental findings from PubChem BioAssay are described below.

Values joined by “and” are separate entries in the source; they are usually repeats but may differ in a detail not shown here. Equal entries are not always repeated. Active and inactive are the calls of the source.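 Rule for the calls, unless noted: active = viability at or under a set limit in both replicates, limit being median viability minus 3 SD (cut at about 48% in these data, passing the limit was not always enough); inconclusive = at or under the limit in just one replicate; inactive = at or above the limit in both replicates.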

A short description of test [1]: reduced viability of SK-BR-3 breast cancer cells – cell-based, 24 h, human, pilot screen (AID 572;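 active = viability at or below 10% of carrier control in both of two separate runs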;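 note: compound exposure lasted between 18 and 24 h rather than exactly 24 h; 100% = carrier-treated control wells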). Particulars: SK-BR-3 viability, CellTiter-Glo luminescence, at 10 µM, stronger effect = lower value.
Test [2] is described as follows: HUVEC growth inhibition – cell-based, human, primary screen (AID 575;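 active = viability at or below 30% in both replicate assays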;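 note: 100% = median of untreated cell wells with 0.1% DMSO on each plate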). As to conditions: HUVEC proliferation, CellTiter-Glo luminescence, 72 h; at 10 µM; stronger effect = lower value. In a few lines: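 Assay system: Primary human umbilical vein endothelial cells | Quantity: 1250 cells per well | Medium: Supplemented EBM, 2% fetal bovine serum | Detection: CellTiter-Glo luminescence measuring cellular ATP | Read-out: % viability vs DMSO wells | Plate: Collagen-coated 384-well format | Times: 72 h exposure, 37 °C, 5% CO2, 30 min RT equilibration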
(In general: In ATP-based viability assays light output follows the ATP content of the culture.)

The nature of test [3]: H69AR cell proliferation blockers – human, duplicate replicates, primary screen (AID 580).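 Note: 100% = mean luminescence of untreated wells and 0% = no signal.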 As to conditions: H69AR lung tumor cells viability, ATP luminescence, 72 h; at 10 µM; stronger effect = lower value.
Test [4] is described as follows: MRP1 drug-resistance reversers in H69AR cells – cell-based, doxorubicin co-treatment, pilot screen (AID 601;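 active = viability loss from added drug above about 55%, and viability with drug at most 40%, in both replicates, limit read from the data, passing the limit was not always enough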). As to conditions: CellTiter-Glo, 72 h, at 10 µM; for differential viability (reversal): stronger effect = higher value.
The nature of test [5]: yeast transport mutant growth inhibition pilot in 384-well plates, post-Golgi transport modulator project (AID 636; in the data active = inhibition above about 31%). As to conditions: absorbance 615 nm, about 18 h, stronger effect = higher value.
The nature of test [6]: growth suppression of yeast trafficking mutant, preliminary HTS, modulators of trafficking downstream of Golgi apparatus project, 1536-format plate, OD 615 nm (AID 637; in the data active = inhibition above about 30%). As to conditions: yeast transport mutant growth, absorbance 615 nm, 18 h; stronger effect = higher value.
Where [7] appears, read: H69AR cells + 2 uM doxorubicin, measured here: viability with 2 uM doxorubicin, stronger effect = lower value.
Where [8] appears, read: H69AR cells, compound alone cytotoxicity.

By viability is commonly meant a read-out of living cells in per cent, often relative to untreated cells. One may read the inhibition as the relative decrease from the control value, in per cent. For `Cc1ccc(C)c(N(CC(=O)NC2CCCC2)C(=O)CCCC(=O)Nc2ccccn2)c1`, the viability in test [1] is 99% (inactive); in test [2], 81.6% (inactive); in test [3], 102% (inactive); in test [4] (setting [7]), 87.8%; in test [4] (setting [8]) it was 102%. Further, the differential viability (reversal) in test [4] (H69AR cells + 2 uM doxorubicin) is 13.7% (inactive). Further, the inhibition in test [5] was -1.82% (inactive); in test [6] it was -2.95% (inactive).

As to `COC(=O)CNc1nc(C2CC2)nc2c1nnn2Cc1ccccc1Cl`, the viability in test [1] was 89% (inactive); in test [2] it was 84.9% (inactive); in test [3], 94.7% (inactive); in test [4] (setting [7]), 97%; in test [4] (setting [8]) it was 94.7%. The differential viability (reversal) in test [4] (H69AR cells + 2 uM doxorubicin) is -2.29% (inactive). In addition, the inhibition was -9.04% (inactive) in test [5] and 1.13% (inactive) in test [6].

Regarding `CN(C)C(=O)Oc1cccc([N+](C)(C)C)c1`, the viability in test [1] was 62% (inactive) and 92% (inactive); in test [2], 97.5% (inactive) and 92% (inactive); in test [3], 94.7% (inactive) and 120% (inactive); in test [4] (setting [7]), 96.6% and 103%; in test [4] (setting [8]), 94.7% and 120%. The differential viability (reversal) in test [4] (H69AR cells + 2 uM doxorubicin) is -1.94% (inactive) and 17.4% (inactive). Moreover, the inhibition in test [5] is -5.06% (inactive) and -2.21% (inactive); in test [6], -4% (inactive) and -5.83% (inactive).

Turning to `COc1ccccc1C(=O)N1CCN(C(=O)COc2cccc(C)c2)CC1`, the viability in test [1] was 101% (inactive); in test [2] it was 113% (inactive); in test [3], 88.6% (inactive); in test [4] (setting [7]), 85.9%; in test [4] (setting [8]) it was 88.6%. Besides, in test [4] (H69AR cells + 2 uM doxorubicin), the differential viability (reversal) was 2.75% (inactive). Further, the inhibition is -7.84% (inactive) in test [5] and -0.73% (inactive) in test [6].

For the compound `C=CCn1c(=O)c2ccccc2n2c(SC(C)C(=O)Nc3nc(-c4ccccc4)cs3)nnc12` (stereo unspecified), the viability in test [1] was 66% (inactive); in test [2], 65.7% (inactive); in test [3] it was 79.6% (inactive); in test [4] (setting [7]), 81.9%; in test [4] (setting [8]), 79.6%. Further, the differential viability (reversal) in test [4] (H69AR cells + 2 uM doxorubicin) was -2.34% (inactive). The inhibition in test [5] is 2.6% (inactive); in test [6] it was 5.41% (inactive).

In the case of `Cc1ccc(-n2c(N)c(C(N)=O)sc2=S)cc1`, the viability in test [1] is 87% (inactive); in test [2] it was 112% (inactive); in test [3], 87.9% (inactive); in test [4] (setting [7]) it was 88.3%; in test [4] (setting [8]), 87.9%. Further, in test [4] (H69AR cells + 2 uM doxorubicin), the differential viability (reversal) is -0.38% (inactive). The inhibition in test [5] was -3.24% (inactive); in test [6], 0.73% (inactive).

As for `Cc1nc2ccc(S(=O)(=O)NCC(=O)N3CCc4ccccc4C3)cc2s1`, the viability was 87% (inactive) in test [1]; 106% (inactive) in test [2]; 93.5% (inactive) in test [3]; 86.6% in test [4] (setting [7]); 93.5% in test [4] (setting [8]). Further, the differential viability (reversal) in test [4] (H69AR cells + 2 uM doxorubicin) is 6.91% (inactive). Moreover, the inhibition was 2.47% (inactive) in test [5] and 3.11% (inactive) in test [6].

Consider `Cc1nc(-c2coc3cc(OCC(=O)O)ccc3c2=O)cs1`, for which the viability is 93% (inactive) in test [1]; 107% (inactive) in test [2]; 90.5% (inactive) in test [3]; 89% in test [4] (setting [7]); 90.5% in test [4] (setting [8]). Besides, the differential viability (reversal) in test [4] (H69AR cells + 2 uM doxorubicin) is 1.5% (inactive). Also, the inhibition in test [5] is -5.14% (inactive); in test [6], -7.64% (inactive).

As to `CC(C)(C)c1ccc(C(=O)N2CCC(C(=O)NCc3ccncc3)CC2)cc1`, the viability in test [1] is 110% (inactive); in test [2], 95.6% (inactive); in test [3], 88.8% (inactive); in test [4] (setting [7]) it was 94.3%; in test [4] (setting [8]), 88.8%. Moreover, the differential viability (reversal) in test [4] (H69AR cells + 2 uM doxorubicin) is -5.45% (inactive). Besides, the inhibition in test [5] is -3.2% (inactive); in test [6], -8.18% (inactive).

Take `COc1ccccc1C(=O)NCC(=O)Nc1ccccc1`: the viability in test [1] was 104% (inactive); in test [2], 98.2% (inactive); in test [3], 98.5% (inactive); in test [4] (setting [7]) it was 100%; in test [4] (setting [8]) it was 98.5%. The differential viability (reversal) in test [4] (H69AR cells + 2 uM doxorubicin) was -1.45% (inactive). Moreover, the inhibition in test [5] is -8.08% (inactive); in test [6], 2.91% (inactive).

Turning to `Cc1cc2cc(CNC(=O)c3ccc4c(c3)OCO4)ccc2[nH]1`, the viability in test [1] was 102% (inactive); in test [2] it was 114% (inactive); in test [3], 89.1% (inactive); in test [4] (setting [7]) it was 92.3%; in test [4] (setting [8]), 89.1%. Further, the differential viability (reversal) in test [4] (H69AR cells + 2 uM doxorubicin) is -3.21% (inactive). Moreover, the inhibition was -1.56% (inactive) in test [5] and 3.61% (inactive) in test [6].

For `CCO/C([O-])=N/c1c[n+](N2CCOCC2)no1`, the viability is 81% (inactive) in test [1]; 95.9% (inactive) in test [2]; 86.7% (inactive) in test [3]; 90% in test [4] (setting [7]); 86.7% in test [4] (setting [8]). Also, the differential viability (reversal) in test [4] (H69AR cells + 2 uM doxorubicin) is -3.3% (inactive). The values for the inhibition in test [5] and in test [6] were 1.3% (inactive) and 2.33% (inactive), respectively.
